The source made the active and inactive calls.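 How the source made its calls, unless noted: active means fluorescence slope after compound addition differing from the mean of all tested samples at 99.7% confidence, mostly higher but some lower; inactive means the rest.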
Columns and labels:
[1] = inhibitors of TNFa-induced NFkB p65 translocation, primary screen, imaging, HUVEC, MLSMR starter and 10KST1 sets (AID 438;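 active means inhibition above 20% together with a positive visual image hit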;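 further: compound added about 3h40 before a 20 min TNFalpha stimulation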;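 on inhibition: signal is the nuclear over cytoplasmic p65 intensity ratio per well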); settings: HUVEC TNFa-induced p65 nuclear translocation; cell count: measured here: nuclei count (cytotoxicity indicator), at 2.08 µM; inhibition: at 2 µM, stronger effect = higher value, 0% TNFa-plus-vehicle, 100% no-TNFa wells
[2] = inhibitors of E-selectin induction by TNFa, primary screen, imaging, HUVEC, immunofluorescence, MLSMR starter and 10KST1 sets (AID 487;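 active means visually confirmed hit in the image check and inhibition above 20%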;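 on inhibition: signal is fraction of cell area covered by stained E-selectin grains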;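 on nuclei count: 100% = median nuclei count of all wells on the same plate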); settings: HUVEC TNFalpha-induced E-selectin immunofluorescence imaging, at 2 µM; inhibition: stronger effect = higher value; nuclei count: measured here: cell number, toxicity
[3] = DUSP6 inhibitors restoring Erk phosphorylation by chemical complementation, primary imaging in DUSP6-transfected HeLa (AID 609;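 active means compounds giving at least 50% inhibition in the cell-based MKP-3 phosphatase rescue imaging test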;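 on inhibition: phospho-Erk level distribution per well compared with pooled transfected vehicle control wells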); settings: HeLa MKP-3 transfected, phospho-Erk imaging KS statistic, at 10 µM, cells stimulated with TPA for 15 min
[4] = molecular target: Dual specificity protein phosphatase 6 (Homo sapiens) (UniProt Q16828); experiment: as above; settings: HeLa MKP-3 transfected, phospho-Erk imaging KS statistic; at 10 µM; stronger effect = higher value; cells stimulated with TPA for 15 min
Sequence of Dual specificity protein phosphatase 6 (Homo sapiens) (Q16828 whole entry, looked up): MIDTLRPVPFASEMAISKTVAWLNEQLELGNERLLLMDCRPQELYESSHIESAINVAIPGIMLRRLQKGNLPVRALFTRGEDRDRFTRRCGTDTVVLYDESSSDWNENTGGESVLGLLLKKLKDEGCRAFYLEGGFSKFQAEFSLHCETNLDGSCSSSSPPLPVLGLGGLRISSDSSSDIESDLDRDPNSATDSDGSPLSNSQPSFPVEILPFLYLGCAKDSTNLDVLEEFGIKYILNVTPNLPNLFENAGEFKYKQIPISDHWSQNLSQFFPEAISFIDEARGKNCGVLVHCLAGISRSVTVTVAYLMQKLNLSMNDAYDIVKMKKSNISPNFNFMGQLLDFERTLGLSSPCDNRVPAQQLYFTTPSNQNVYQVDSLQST

[5] = molecular target: Voltage-gated potassium channel subunit beta-2 (Rattus norvegicus) (UniProt P62483); experiment: KvBeta enzyme negative modulators, primary screen, biochemical, NADPH fluorescence (AID 622;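 active means fluorescence slope higher than the sample average by over 3 SD, cut at about -0.22 in these data, passing the limit was not always enough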;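 further: slope of raw intensity against log time taken from 70 to 1610 s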); settings: recombinant KvBeta, 4-cyanobenzaldehyde reduction, at 10 µM, stronger effect = higher value
Sequence of Voltage-gated potassium channel subunit beta-2 (Rattus norvegicus) (P62483 whole entry, looked up): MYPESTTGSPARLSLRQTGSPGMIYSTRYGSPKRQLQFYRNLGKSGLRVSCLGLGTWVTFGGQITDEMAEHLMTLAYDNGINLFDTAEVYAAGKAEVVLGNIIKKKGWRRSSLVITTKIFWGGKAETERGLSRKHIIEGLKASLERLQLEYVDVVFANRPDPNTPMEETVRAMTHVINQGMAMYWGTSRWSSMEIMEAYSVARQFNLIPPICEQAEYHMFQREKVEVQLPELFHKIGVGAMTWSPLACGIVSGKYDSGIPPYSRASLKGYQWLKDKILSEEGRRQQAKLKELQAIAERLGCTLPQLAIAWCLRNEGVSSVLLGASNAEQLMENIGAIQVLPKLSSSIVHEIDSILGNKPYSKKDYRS

[6] = molecular target: Voltage-gated potassium channel subunit beta-2 (Rattus norvegicus) (UniProt P62483); experiment: KvBeta positive modulators, primary screen, biochemical, NADPH fluorescence (AID 623;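 active means NADPH fluorescence slope more negative than the mean of all samples by about 3 SD, 99.7% confidence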;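 further: fluorescence intensity change per second fitted from 20 to 320 s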); settings: Recombinant KvBeta, NADPH fluorescence decrease slope, 10 min; at 10 µM; stronger effect = lower value
[7] = molecular target: Muscarinic acetylcholine receptor M4 (Homo sapiens) (UniProt P08173); experiment: compounds altering M4/GIRK thallium flux, either direction, primary screen, M4 allosteric agonist project, cell-based, HEK293 M4/GIRK, BTC-AM (AID 625); settings: at 10 µM, actives lie on both sides;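 further: thallium influx through GIRK channels coupled to M4 in HEK293 cells with BTC-AM dye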
Sequence of Muscarinic acetylcholine receptor M4 (Homo sapiens) (P08173 whole entry, looked up): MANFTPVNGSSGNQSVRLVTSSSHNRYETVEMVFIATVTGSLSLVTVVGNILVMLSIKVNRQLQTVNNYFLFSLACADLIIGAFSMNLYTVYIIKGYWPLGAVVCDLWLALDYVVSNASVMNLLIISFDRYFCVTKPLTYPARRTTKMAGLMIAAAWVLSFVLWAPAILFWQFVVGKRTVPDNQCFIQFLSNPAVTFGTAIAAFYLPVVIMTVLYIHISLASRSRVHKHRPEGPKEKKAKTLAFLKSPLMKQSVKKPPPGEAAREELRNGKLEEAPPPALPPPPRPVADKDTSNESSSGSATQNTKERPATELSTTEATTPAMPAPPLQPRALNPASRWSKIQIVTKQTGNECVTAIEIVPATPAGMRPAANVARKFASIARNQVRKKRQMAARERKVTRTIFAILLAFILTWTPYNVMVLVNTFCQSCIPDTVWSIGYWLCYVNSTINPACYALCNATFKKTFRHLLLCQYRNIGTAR
In short: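 Material: M4/GIRK1/GIRK2 stable HEK293 cell line. Medium: pH 7.3 thallium assay buffer. Dosing: single compound concentration, 10 µM final. Schedule: 1 h dye loading, 2 min kinetic read. Measured by: kinetic fluorescence with BTC-AM dye. Read-out: post-addition slope, 15–24 s, of baseline-normalized fluorescence. Benchmarks: carbachol and DMSO controls.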

[8] = inhibitors of larval lipid processing in zebrafish, primary screen, whole organism, PED6 fluorescence, gall bladder and intestine (AID 686;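 active means a full or partial loss of lipid-probe fluorescence in the fish gall bladder, intestine or both, judged by eye; inactive means no fluorescence loss, or compound toxic to the fish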;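 further: larvae 5 to 7 days old with five fish per well; signal comes from phospholipase A2 cleavage of quenched PED6 carried via bile; overnight exposure to compound and PED6 before scoring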); settings: Zebrafish larvae PED6 lipid processing, fluorescence scoring; screened at 20 µM (by protocol)
In short: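 System: live zebrafish larvae aged 5-7 days, whole organism; measure: graded gall bladder and intestinal fluorescence inhibition per well; incubation: overnight exposure; reagent: ingested quenched lipid PED6 at 100 nM; signal: By-eye fluorescence microscopy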

[9] = inhibitors of Chlamydomonas gravitaxis, primary screen, whole organism, Chlamydomonas reinhardtii, WT vs cilia-less mutant, absorbance, 96-well (AID 463189;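 active means inhibition at or above 50% relative to wild type and mutant plate controls; inactive means inhibition below 50%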;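 further: 0% = wild type cc124 cells in DMSO and 100% = ciliumless bld1 mutant cells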); settings: OD600 absorbance, 2 days, at 10 µM, stronger effect = higher value
[10] = measured here: cell density z-score
[11] = measured here: nuclear c-Myc green intensity z-score
[12] = measured here: nuclear pErk red intensity z-score, stronger effect = higher value

| SMILES | cell count [1] | inhibition [1] | inhibition [2] | nuclei count [2] | z-score [3, 10] | z-score [3, 11] | z-score [3, 12] | inhibition [4] | fluorescence slope [5] | NADPH fluorescence slope [6] | fluorescence slope [7] | outcome [8] | inhibition [9] |
| --- | --- | --- | --- | --- | --- | --- | --- | --- | --- | --- | --- | --- | --- |
| CC(O)(C#CCN1CCOCC1)c1ccccc1 (centres undefined) | 634 | 1.5% (inactive) | -34.4% (inactive) | 149% | 0.104 | 0.285 | 0.53 | -5.81% (inactive) | -0.455 (inactive) | -5.1e-05 (inactive) | 0.00484 (inactive) | inactive | 17.4% (inactive) |
| CCOC(=O)Cn1nc(C)c2ccccc2c1=O | 579 | -1.2% (inactive) | -43.5% (inactive) | 154% | 1.29 | -0.0748 | 0.243 | 7.21% (inactive) | -0.515 (inactive) | -0.000104 (inactive) | 0.00507 (inactive) | inactive | -2.22% (inactive) |
| CCOC(=O)c1c(CN2CCN(CCO)CC2)n(C)c2cc(Br)c(OC)cc12 | 380 | -7.5% (inactive) | -1.9% (inactive) | 103% | -0.09 | 0.157 | 0.909 | -2.29% (inactive) | -0.4 (inactive) | 5.8e-06 (inactive) | 0.00459 (inactive) | inactive | 26.8% (inactive) |
| CC1(C)Cc2c(C#N)c(N3CCN(C(=O)c4ccco4)CC3)nc(-c3ccco3)c2CS1 | 639 | -0.1% (inactive) | -82.6% (inactive) | 138% | -1.4 | -0.121 | -2.48 | -4.27% (inactive) | -0.464 (inactive) | -6.6e-05 (inactive) | 0.00584 (inactive) | inactive | 3.99% (inactive) |
| Nc1ccc2c3c(cccc13)CC2 | 400 | -4.5% (inactive) | -74% (inactive) | 108% | 0.938 | 0.125 | -0.141 | 9.37% (inactive) | -0.281 (inactive) | -2.2e-05 (inactive) | 0.00407 (inactive) | inactive | -6.34% (inactive) |
| C=C(C)CSc1nc(N)c2c3c(sc2n1)CCC3 | 394 | -3.4% (inactive) | 2.9% (inactive) | 149% | -1.07 | 1.64 | -0.412 | 5.42% (inactive) | -0.451 (inactive) | -0.000115 (inactive) | 0.00788 (inactive) | inactive | -7.33% (inactive) |
| Cn1c(=O)c2c(nc(Br)n2Cc2ccc3ccccc3c2)n(C)c1=O | 623 | -9.2% (inactive) | -12.5% (inactive) | 163% | -0.362 | -0.997 | 0.811 | -8.95% (inactive) | -0.5 (inactive) | -5.2e-05 (inactive) | 0.00605 (inactive) | inactive | 5.52% (inactive) |
| COc1cccc(OC)c1C(=O)Nc1nc2ccc(S(C)(=O)=O)cc2s1 | 388 | -2.4% (inactive) | -8.7% (inactive) | 109% | 0.854 | 0.658 | -1.02 | 6.04% (inactive) | -0.409 (inactive) | -1e-05 (inactive) | 0.00408 (inactive) | inactive | 19.4% (inactive) |
| CCn1nc(NC(=O)c2ccco2)c2cc3ccccc3nc21 | 700 | -11.3% (inactive) | -20.2% (inactive) | 168% | -0.0808 | 0.362 | -0.0698 | -6.48% (inactive) | -0.404 (inactive) | -4.1e-05 (inactive) | 0.0055 (inactive) | inactive | -8.58% (inactive) |
| N#Cc1nc(COc2ccc(Cl)cc2)oc1N1CCN(Cc2ccccc2)CC1 | 489 | -3% (inactive) | -24.2% (inactive) | 139% | -0.636 | 0.047 | 1.31 | -2.29% (inactive) | -0.411 (inactive) | -5.4e-05 (inactive) | 0.00907 (inactive) | inactive | 3.53% (inactive) |
| COCCCn1cnc2c(c1=O)c1nc3ccccc3nc1n2CCc1ccccc1 | 607 | -6.7% (inactive) | 10.3% (inactive) | 115% | -3.3 | 0.876 | 0.579 | 1.63% (inactive) | -0.492 (inactive) | -4.8e-05 (inactive) | 0.00438 (inactive) | inactive | 12.1% (inactive) |
| CCCCOC(=O)c1ccc(NC(=O)CSc2nncn2C)cc1 | 507 | -8.4% (inactive) | -82.5% (inactive) | 168% | -0.268 | -0.273 | 0.565 | -0.624% (inactive) | -0.456 (inactive) | -6.8e-05 (inactive) | 0.00538 (inactive) | inactive | 5.5% (inactive) |
| O=C(NCc1ccccc1)C1C(=O)N(Cc2ccccc2)C(=O)C1C1(O)CCCC1 (centres undefined) | 653 | -2.4% (inactive) | -17.9% (inactive) | 108% | -0.94 | 0.675 | 0.754 | -13.3% (inactive) | -0.508 (inactive) | -2.1e-05 (inactive) | 0.00572 (inactive) | inactive | -5.5% (inactive) |
